Measured values gathered from unrelated publications.
In brackets after ≈: the same amount, converted by molar mass.
Organism: Mycolicibacterium smegmatis
Effect on: microbial growth

SMILES | method | strain | tested at | time | measurement | value
CO[C@H]1/C=C/O[C@@]2(C)Oc3c(C)c(O)c4c(O)c(c(/C=N/N5CCN(C)CC5)c(O)c4c3C2=O)NC(=O)/C(C)=C\C=C\[C@H](C)[C@H](O)[C@@H](C)[C@@H](O)[C@@H](C)[C@H](OC(C)=O)[C@@H]1C | disc diffusion |  | 15 µg/disc |  | inhibition zone | 14 mm
CCCCCCCCCc1cn(CCN2CCN(C(=O)c3c(C)nc4sccn34)CC2)nn1 |  |  |  | 72 h | IC50 | 28.2 µM
CC(C)=CCC/C(C)=C/COCCNC1C2CC3CC(C2)CC1C3 (stereo not drawn) |  |  |  | 48 h | IC50 | ~9 µM
ON=C1C2CC3CC(C2)CC1C3 |  |  |  | 48 h | IC50 | > 500 µM
COCCOc1ccc(-c2c[nH]c(N)n2)cc1 |  | ATCC700084 MC^2155 |  | 48 h | MIC | > 200 µM
Cc1nc2sc3ccccc3n2c1C(=O)N1CCN(Cc2cn(-c3cccc(Cl)c3)nn2)CC1 |  |  |  | 72 h | IC50 | 52.7 µM
CCCCCc1ccc(-c2c[nH]c(N)n2)cc1 |  | ATCC700084 MC^2155 |  | 48 h | MIC | 200 µM
COc1c(N2C[C@@H]3CCCN[C@@H]3C2)c(F)cc2c(=O)c(C(=O)O)cn(C3CC3)c12 |  | ATCC14468 |  |  | MIC90 | 0.12 µg/mL (≈ 0.299 µM)
Cc1ccc(-n2cc(CN3CCN(C(=O)c4c(C)nc5sc6ccccc6n45)CC3)nn2)cc1C |  |  |  | 72 h | IC50 | 5.7 µM
O=C(N/N=C/c1ccc([N+](=O)[O-])o1)c1ccc(O)cc1 |  | ATCC14468 |  |  | MIC90 | > 1000 µg/mL
CCc1ccc(-c2c[nH]c(N)n2)cc1 |  | ATCC700084 MC^2155 |  | 48 h | MIC | 100 µM
Cc1nc2sccn2c1C(=O)N1CCN(CCn2cc(CSc3nc4ccccc4[nH]3)nn2)CC1 |  |  |  | 72 h | IC50 | 16.4 µM
